Measured values as given in ChEMBL document CHEMBL1157983, “Novel labdane diterpenes from the insecticidal plant hyptis spicigera1” (1999).
Converted amounts (≈) assume the structure as drawn. The source made the active and inactive calls. The rule behind the calls is not given here.

Legend:
[1] = system: KB; test: Cytotoxicity against human KB cells after 72 hrs by SRB assay; format: functional; settings: read-out: ED50 (the source's name)
Summary of the method: (§1)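 KB (nasopharyngeal) and HCT-15 (colon) lines kept in RPMI 1640 with 10% FBS at 37 °C, 5% CO2. Log-phase cells were exposed in triplicate to 0.16-20 µg/mL of sample for 72 h. Cell density was read by sulforhodamine staining. ED50 (50% growth inhibition versus control) was estimated from a semilog plot of concentration against percent viable cells. Ellipticine served as positive control.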

[2] = system: HCT-15; test: Cytotoxicity against human HCT-15 cells after 72 hrs by SRB assay; format: functional; settings: HCT-15, 72 h, read-out: ED50 (the source's name); summary of the method: as §1
[3] = system: HCT-15; test: Cytotoxicity against human HCT-15 cells at 20 ug/mL after 72 hrs by SRB assay; format: functional, cell-based
[4] = system: KB; test: Cytotoxicity against human KB cells up to 20 ug/mL after 72 hrs by SRB assay; format: functional, cell-based; summary of the method: as §1
[5] = system: Ostrinia nubilalis; test: Insecticidal activity against Ostrinia nubilalis larvae after 4 to 6 days; format: functional, organism-based
Summary of the method: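 Samples were dissolved in 95% EtOH and mixed into agar-based meridic diet at final 5, 50 and 100 ppm. European corn borer larvae were reared on it at 25 °C, about 80% RH, with a 16:8 light:dark cycle. Mortality and larval weight were recorded every 4-6 days over the growth period. ANOVA with Tukey's multiple range test.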

`C=C1[C@H](O)C[C@H]2[C@@](C)(COC(C)=O)C[C@H](O)C[C@]2(C)[C@H]1CC/C(C)=C\C=O` was tested, and the EC50 [1] was 11 µg/mL (≈ 29.1 µM) and the EC50 [2] was 11 µg/mL (≈ 29.1 µM).
`C=C1[C@H](O)C[C@H]2[C@@](C)(COC(C)=O)CC(=O)C[C@]2(C)[C@H]1CC/C(C)=C\CO` gave an EC50 [1] of 11 µg/mL (≈ 29.1 µM) and an EC50 [2] of 11 µg/mL (≈ 29.1 µM).
For `C=C1[C@H](O)C[C@@H]2[C@](C)(CO)C[C@@H](O)C[C@@]2(C)[C@H]1CC/C(C)=C\CO`, the Activity [3] was “inactive” and the Activity [4] was “inactive”.
For `Cc1c2ccncc2c(C)c2c1[nH]c1ccccc12` [ELLIPTECINE], the EC50 [1] was 0.1 µg/mL (≈ 0.406 µM) and the EC50 [2] was 0.17 µg/mL (≈ 0.69 µM).
In the case of `C=C1[C@H](O)C[C@H]2[C@@](C)(COC(C)=O)C[C@H](O)C[C@]2(C)[C@H]1CC/C(C)=C\COC(C)=O`, the Activity [3] is reported as “inactive”, the Activity [5] is reported as “Active” and the Activity [4] is reported as “inactive”.
Work on `C=C1[C@H](O)C[C@H]2[C@@](C)(COC(C)=O)C[C@H](O)C[C@]2(C)[C@H]1CC/C(C)=C\CO` yielded an EC50 [1] of 19.4 µg/mL (≈ 51 µM) and an EC50 [2] of 8.7 µg/mL (≈ 22.9 µM).
For `C=C1[C@H](O)C[C@H]2[C@@](C)(COC(C)=O)C[C@H](O)C[C@]2(C)[C@H]1CCC(C)=O`, the Activity [3] was “inactive” and the Activity [4] was “inactive”.
With `C=C1[C@H](OC(C)=O)C[C@H]2[C@@](C)(COC(C)=O)C[C@H](O)C[C@]2(C)[C@H]1CC/C(C)=C\COC(C)=O` the Activity [3] was “inactive” and the Activity [4] was “inactive”.
